Data on 17 compounds can be found in ChEMBL document CHEMBL3124784, “Synthesis, in vitro antiplasmodial activity and cytotoxicity of a series of artemisinin-triazine hybrids and hybrid-dimers” (Eur J Med Chem, 2014).

The nature of data set [1]: Selectivity index, ratio of IC50 for CHO cells to IC50 for asexual erythrocytic stage of chloroquine-sensitive Plasmodium falciparum NF54. The settings on record: hamster; read-out: Ratio IC50. Type of data set: toxicity, cell-based.
Data set [2] concerns Plasmodium falciparum. The experiment in a line: Potency index, ratio of pyrimethamine IC50 to compound IC50 for asexual erythrocytic stage of chloroquine-sensitive Plasmodium falciparum NF54. Type of data set: functional.
In data set [3] the test system is Plasmodium falciparum. The experiment in a line: Antiplasmodial activity against asexual erythrocytic stage of chloroquine-resistant Plasmodium falciparum Dd2 assessed as parasite growth inhibition after 48 hrs by lactate dehydrogenase assay. It is filed as functional, organism-based. To be noted: Dd2, 48 h. In short, it runs like this:
(§1)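 pLDH assay (modified Makler method) on cultured parasites, 48 h exposure. Stocks 20 mg/mL in 100% DMSO, stored at −20 °C, diluted in complete medium on the day of analysis; suspensions tested if not fully dissolved. Two-fold serial dilutions over ten concentrations; references started at 1000 ng/mL. Full dose-response for IC50; triplicate on one occasion.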

The nature of data set [4]: Resistance index, ratio of IC50 for asexual erythrocytic stage of chloroquine-resistant Plasmodium falciparum Dd2 to IC50 for asexual erythrocytic stage of chloroquine-sensitive Plasmodium falciparum NF54. Type of data set: functional.
In the next data set the test system is CHO. Kind of data set: Cytotoxicity against CHO cells after 48 hrs by MTT assay. To be noted: Cricetulus griseus. Type of data set: cell-based.
Data set [5] relates to Plasmodium falciparum. The experiment in a line: Antiplasmodial activity against asexual erythrocytic stage of chloroquine-sensitive Plasmodium falciparum NF54 assessed as parasite growth inhibition after 48 hrs by lactate dehydrogenase assay. Type of data set: functional, organism-based. To be noted: NF54, 48 h. In short, it runs like this: as §1
Data set [6] deals with Plasmodium falciparum. Kind of data set: Potency index, ratio of chloroquine IC50 to compound IC50 for asexual erythrocytic stage of chloroquine-sensitive Plasmodium falciparum NF54. It is filed as functional.

Each structure is given as a SMILES string.

The IC50 is the concentration needed to halve the response being measured. As to `C[C@H]1[C@@H](OCCNCCNc2nc(N3CCOCC3)nc(N3CCOCC3)n2)O[C@@H]2O[C@@]3(C)CC[C@H]4[C@H](C)CC[C@@H]1[C@@]24OO3.O=C(O)C(=O)O`, the selectivity ratio in data set [1] was found to be 160. The entries for the “Ratio IC50” value (in the data set with Plasmodium falciparum [2]; in data set [4]) were “<=6000” and 4.4, respectively. Also, the IC50 worked out at 85 nM in the data set with Plasmodium falciparum [3], 3.1 µM in the data set with CHO and 19.3 nM with Plasmodium falciparum [5].
With `C[C@H]1[C@@H](OCCNCCNc2nc(N3CCCCC3)nc(N3CCCCC3)n2)O[C@@H]2O[C@@]3(C)CC[C@H]4[C@H](C)CC[C@@H]1[C@@]24OO3.O=C(O)C(=O)O`, the selectivity ratio in data set [1] was determined as 150. In addition, the “Ratio IC50” value in the data set with Plasmodium falciparum [2] is “<=6000”; in data set [4], 2.3. Besides, the IC50 worked out at 47.5 nM in the data set with Plasmodium falciparum [3], 3.1 µM in the data set on CHO and 20.6 nM in the data set on Plasmodium falciparum [5].
On to `COc1ccc(Nc2nc(NCCN(CCO[C@H]3O[C@@H]4O[C@@]5(C)CC[C@H]6[C@H](C)CC[C@@H]([C@H]3C)[C@@]46OO5)CCO[C@H]3O[C@@H]4O[C@@]5(C)CC[C@H]6[C@H](C)CC[C@@H]([C@H]3C)[C@@]46OO5)nc(N3CCCCC3)n2)cc1.O=C(O)C(=O)O`, for which, in data set [1], the selectivity ratio is 1470. The entries for the “Ratio IC50” value (in the data set with Plasmodium falciparum [2]; in data set [4]) were “<=6000” and 1.2, respectively. In addition, the IC50 is 13.6 nM with Plasmodium falciparum [3], 17 µM in the data set on CHO and 11.6 nM in the data set with Plasmodium falciparum [5].
Consider `COc1ccc(Nc2nc(NCCNCCO[C@H]3O[C@@H]4O[C@@]5(C)CC[C@H]6[C@H](C)CC[C@@H]([C@H]3C)[C@@]46OO5)nc(Nc3ccccc3)n2)cc1.O=C(O)C(=O)O`, for which the selectivity ratio in data set [1] was more than 5050. Besides, the “Ratio IC50” value with Plasmodium falciparum [2] is “<=6000”; in data set [4], 1.5. In addition, the IC50 in the data set with Plasmodium falciparum [3] was 28.8 nM; with CHO, more than 100 µg/mL; with Plasmodium falciparum [5] it was 19.8 nM.
As for `C[C@H]1[C@@H](O)O[C@@H]2O[C@@]3(C)CC[C@H]4[C@H](C)CC[C@@H]1[C@@]24OO3` [ARTENIMOL], the selectivity ratio in data set [1] came out at 162000. Also, the IC50 in the data set on Plasmodium falciparum [3] amounted to 8.8 nM; in the data set with CHO, 148 µM; in the data set with Plasmodium falciparum [5], 0.9 nM. Moreover, in data set [4], the Ratio IC50 was 9.7.
In the case of `COc1ccc(Nc2nc(NCCNCCO[C@H]3O[C@@H]4O[C@@]5(C)CC[C@H]6[C@H](C)CC[C@@H]([C@H]3C)[C@@]46OO5)nc(N3CCOCC3)n2)cc1.O=C(O)C(=O)O`, in data set [1], the selectivity ratio turned out to be 81. Besides, the entries for the “Ratio IC50” value (in the data set with Plasmodium falciparum [2]; in data set [4]) were “<=6000” and 1.5, respectively. Besides, the IC50 in the data set on Plasmodium falciparum [3] stood at 57.4 nM; in the data set on CHO, 3.1 µM; in the data set on Plasmodium falciparum [5], 38.5 nM.
Consider `COc1ccc(Nc2nc(NCCN(CCO[C@H]3O[C@@H]4O[C@@]5(C)CC[C@H]6[C@H](C)CC[C@@H]([C@H]3C)[C@@]46OO5)CCO[C@H]3O[C@@H]4O[C@@]5(C)CC[C@H]6[C@H](C)CC[C@@H]([C@H]3C)[C@@]46OO5)nc(NCCN(C(C)C)C(C)C)n2)cc1.O=C(O)C(=O)O`, for which the selectivity ratio in data set [1] is more than 3080. Moreover, the entries for the “Ratio IC50” value (with Plasmodium falciparum [2]; in data set [4]) were “<=6000” and 1, respectively. In addition, the IC50 with Plasmodium falciparum [3] was 33.1 nM; in the data set with CHO it was more than 100 µg/mL; in the data set with Plasmodium falciparum [5], 31.8 nM.
Turning to `COc1ccc(Nc2nc(NCCN(CCO[C@H]3O[C@@H]4O[C@@]5(C)CC[C@H]6[C@H](C)CC[C@@H]([C@H]3C)[C@@]46OO5)CCO[C@H]3O[C@@H]4O[C@@]5(C)CC[C@H]6[C@H](C)CC[C@@H]([C@H]3C)[C@@]46OO5)nc(Nc3ccc(OC)cc3)n2)cc1.O=C(O)C(=O)O`, the selectivity ratio in data set [1] was more than 18200. Moreover, the figures for the “Ratio IC50” value (in the data set with Plasmodium falciparum [2]; in data set [4]; with Plasmodium falciparum [6]) were “<=6000”, 1.9 and 2, respectively. The IC50 in the data set on Plasmodium falciparum [3] is 10.6 nM; with CHO, more than 100 µg/mL; in the data set with Plasmodium falciparum [5] it was 5.5 nM.
Regarding `COc1ccc(Nc2nc(NCCNCCO[C@H]3O[C@@H]4O[C@@]5(C)CC[C@H]6[C@H](C)CC[C@@H]([C@H]3C)[C@@]46OO5)nc(NCCN(C(C)C)C(C)C)n2)cc1.O=C(O)C(=O)O`, the selectivity ratio in data set [1] turned out to be 23. The “Ratio IC50” value with Plasmodium falciparum [2] was “<=6000”; in data set [4], 1.9. Besides, the values for the IC50 in the data set on Plasmodium falciparum [3], with CHO and with Plasmodium falciparum [5] were 74.7 nM, 0.9 µM and 39.1 nM, respectively.
For the compound `C[C@H]1[C@@H](OCCN(CCNc2nc(Nc3ccccc3)nc(N3CCOCC3)n2)CCO[C@H]2O[C@@H]3O[C@@]4(C)CC[C@H]5[C@H](C)CC[C@@H]([C@H]2C)[C@@]35OO4)O[C@@H]2O[C@@]3(C)CC[C@H]4[C@H](C)CC[C@@H]1[C@@]24OO3.O=C(O)C(=O)O`, the selectivity ratio in data set [1] is more than 13500. Further, the “Ratio IC50” value with Plasmodium falciparum [2] is “<=6000”; in data set [4], 1.3. Further, the IC50 was 10.2 nM with Plasmodium falciparum [3], more than 100 µg/mL with CHO and 7.9 nM with Plasmodium falciparum [5].
The compound `CC[C@H]1CN2CCc3cc(OC)c(OC)cc3[C@@H]2C[C@@H]1C[C@H]1NCCc2cc(OC)c(OC)cc21` [EMETINE] yielded a half-inhibitory concentration (IC50) in the data set on CHO of 0.1 µM.
Turning to `CCc1nc(N)nc(N)c1-c1ccc(Cl)cc1` [PYRIMETHAMINE], the IC50 with Plasmodium falciparum [3] was 60700 nM; with CHO it was 271 µM; in the data set on Plasmodium falciparum [5] it was 33000 nM.
Turning to `COc1ccc(Nc2nc(NCCN(CCO[C@H]3O[C@@H]4O[C@@]5(C)CC[C@H]6[C@H](C)CC[C@@H]([C@H]3C)[C@@]46OO5)CCO[C@H]3O[C@@H]4O[C@@]5(C)CC[C@H]6[C@H](C)CC[C@@H]([C@H]3C)[C@@]46OO5)nc(N3CCOCC3)n2)cc1.O=C(O)C(=O)O`, the selectivity ratio in data set [1] is 35. The “Ratio IC50” value in the data set with Plasmodium falciparum [2] is “<=6000”; in data set [4], 1.4. Further, the values for the IC50 in the data set with Plasmodium falciparum [3], in the data set on CHO and in the data set on Plasmodium falciparum [5] were 35.9 nM, 0.9 µM and 25.8 nM, respectively.
As for `C[C@H]1[C@@H](OCCNCCNc2nc(Nc3ccccc3)nc(Nc3ccccc3)n2)O[C@@H]2O[C@@]3(C)CC[C@H]4[C@H](C)CC[C@@H]1[C@@]24OO3.O=C(O)C(=O)O`, the selectivity ratio in data set [1] was 588. Besides, the “Ratio IC50” value with Plasmodium falciparum [2] was “<=6000”; in data set [4], 2.2. The IC50 is 59.1 nM in the data set on Plasmodium falciparum [3], 16 µM in the data set on CHO and 27.2 nM in the data set on Plasmodium falciparum [5].
On to `COc1ccc(Nc2nc(NCCNCCO[C@H]3O[C@@H]4O[C@@]5(C)CC[C@H]6[C@H](C)CC[C@@H]([C@H]3C)[C@@]46OO5)nc(N3CCCCC3)n2)cc1.O=C(O)C(=O)O`, for which the selectivity ratio in data set [1] turned out to be 105. The “Ratio IC50” value was “<=6000” with Plasmodium falciparum [2] and 1.7 in data set [4]. Besides, the half-inhibitory concentration (IC50) came to 46.3 nM in the data set with Plasmodium falciparum [3], 3 µM in the data set on CHO and 28 nM in the data set with Plasmodium falciparum [5].
For `C[C@H]1[C@@H](OCCN(CCNc2nc(Nc3ccccc3)nc(Nc3ccccc3)n2)CCO[C@H]2O[C@@H]3O[C@@]4(C)CC[C@H]5[C@H](C)CC[C@@H]([C@H]2C)[C@@]35OO4)O[C@@H]2O[C@@]3(C)CC[C@H]4[C@H](C)CC[C@@H]1[C@@]24OO3.O=C(O)C(=O)O`, the selectivity ratio in data set [1] was determined as 54. Also, the “Ratio IC50” value with Plasmodium falciparum [2] was “<=6000”; in data set [4] it was 0.8. In addition, the IC50 turned out to be 10.3 nM in the data set with Plasmodium falciparum [3], 0.7 µM in the data set with CHO and 12.9 nM with Plasmodium falciparum [5].
Turning to `C[C@H]1[C@H](OC(=O)CCC(=O)O)O[C@@H]2O[C@@]3(C)CC[C@H]4[C@H](C)CC[C@@H]1[C@@]24OO3` [ARTESUNATE], the IC50 is 8.1 nM in the data set with Plasmodium falciparum [3] and less than 5.2 nM in the data set with Plasmodium falciparum [5].
